Where no end group is shown, it is not given here.
Tests used:
[1] = Circular dichroism spectroscopy; type: physicochemical; conditions: CD, CDNN
Procedure, shortened: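 POPE/POPG (7:3) dried from chloroform under N2 overnight, resuspended in PBS pH 7.4 and extruded through 0.1-μm membranes to form SUVs, used within 6 h. Peptide at 0.5 mM in PBS pH 7.4, alone or with SUVs. Spectra taken at 25°C from 250–190 nm in a 0.1-mm quartz cell, 1-nm steps, 60 nm/min. Each spectrum averaged three scans and was baseline-subtracted. Helix content estimated by CDNN 2.1.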

[2] = test system: breast cancer cell line, MCF-7; assay: MTT assay; type: cell-based; conditions: MCF-7, 24-h incubation with peptide, triplicate, OD 550 nm
Procedure, shortened: (§1)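 ATCC cells were maintained at 37°C, 5% CO2: U87 and A375 in DMEM with 10% FBS and 1% penicillin/streptomycin, MCF-7 in DMEM with 5% FBS. They were seeded at 5,000 cells/well and grown 24 h. Peptide came from a 10 mM stock diluted in medium; controls got PBS. MTT (5 mg/mL in PBS, pH 7.4) was added for 4 h, then formazan was dissolved in DMSO.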

[3] = test system: brain glioma cell line, U87; assay: MTT assay; type: cell-based; conditions: U87, 24-h incubation with peptide, triplicate, OD 550 nm
Procedure, shortened: as §1

[4] = test system: malignant melanoma cell line, A375; assay: MTT assay; type: cell-based; conditions: A375, 24-h incubation with peptide, triplicate, OD 550 nm
Procedure, shortened: as §1

HUVECs = assay: Anti-angiogenesis assay; type: cell-based, human; conditions: 10.0 μM, 10−12 h, in comparison with the blank control (PBS), one-way ANOVA, Angiogenesis Analyzer for ImageJ
Procedure, shortened: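 HUVECs grown in Medium 200 with low serum growth supplement at 37°C, 5% CO2. Matrigel thawed overnight at 4°C, added to μ-Slide wells and polymerised 30−60 min in a humidified incubator. HUVECs at 1 × 10^5 cells/mL were added and incubated 10−12 h at 37°C, 5% CO2, with a PBS-treated negative control. Tube formation was then imaged by fluorescence microscopy.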

[5] = test system: MCF 7, A375 and U87 cancer cell lines; assay: MTT assay, comparison over three cancer cell lines; type: cell-based; conditions: result in words
Procedure, shortened: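 Lines used: MCF-7 (DMEM, 5% FBS) and A375 and U87 (DMEM, 10% FBS, penicillin/streptomycin). Seeded at 5,000 cells/well and grown 24 h. Peptides were diluted from 10 mM stock in medium; PBS served as control; triplicates. After 24 h exposure, MTT was added for 4 h at 37°C. Formazan was dissolved in DMSO and OD read at 550 nm.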

MCF-7 cells = assay: PI and Annexin V staining, fluorescent images; type: cell-based; conditions: 5 μM, in comparison with AP1-Z1
Procedure, shortened: (§2)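 MCF-7 (DMEM, 5% FBS) or MCF-10A (DMEM/F12 with horse serum, hydrocortisone, insulin, EGF, cholera toxin) seeded at 2 × 10^4 cells/well in 48-well plates and cultured 24 h. Peptide added, with PBS as negative control. After 1−3 h, Alexa Fluor 488 Annexin V (1:250 v/v) and PI (1:1,000 v/v) were added for 30 min at 37°C. Cells were then imaged by fluorescence microscopy.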

MCF-10A cells [6] = assay: PI and Annexin V staining, fluorescent images; type: cell-based, human; conditions: 5.0 μM
Procedure, shortened: as §2

MCF-10A cells [7] = assay: Apoptosis assay, flow cytometry Annexin V/PI; type: cell-based, human; conditions: 5 μM, normal breast cell line
Procedure, shortened: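 MCF-10A cells, a normal breast line, grown in DMEM/F12 with 5% horse serum, hydrocortisone, insulin, EGF and cholera toxin. Seeded at 2 × 10^5 cells/mL in 6-well plates and cultured 24 h before peptide exposure; PBS served as negative control. After 1−3 h, cells were washed in cold PBS and set to 1 × 10^6 cells/mL in Annexin-binding buffer. Stained with Alexa Fluor 488 Annexin V plus PI for 10 min at room temperature. Read by flow cytometry, excitation 488 nm, emission 530 and 575 nm.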

[8] = 0.5 mM peptide in 1× PBS buffer pH 7.4, 25°C, average of three scans

| Substance | α helix ratio [1, 8] [%] | IC50 [2] [µM] | IC50 [3] [µM] | IC50 [4] [µM] | other results |
| --- | --- | --- | --- | --- | --- |
| FLFSLIKHAIKGLISAFK [AP1-Z3a] | 24.28 |  |  |  |  |
| FLFKLIKKAIKKLIKAFK [AP1-Z7] | 16.16 |  |  |  | α helix ratio ([1]; 0.5 mM peptide in POPE/POPG (7:3) SUVs in 1× PBS, 3:1 lipid:peptide): 44.95% |
| FLFSLIPHAISGLISAFK-NH2 [AP1-Z1] |  | 7.22 | 10.2 | 9.48 |  |
| FLFKLIPKAIKGLIKAFK [AP1-Z5a] |  |  |  |  | angiogenesis (tube formation of HUVECs) (HUVECs): significantly inhibited angiogenesis; IC50 relative to the other peptides [5]: relatively lower; apoptosis of MCF-7 cells (ANXA5/PI fluorescent images) (MCF-7 cells): significantly induced the apoptosis; apoptosis of MCF-10A cells (ANXA5/PI fluorescent images) (MCF-10A cells [6]): no significant change in the apoptosis; apoptosis of MCF-10A cells (MCF-10A cells [7]): did not significantly promote the apoptosis |
| FLFKLIKHAIKGLIKAFK-NH2 [AP1-Z5b] |  | 1.04 | 3.12 | 2.61 |  |

From paper PMC6940675 (Molecular Therapy Oncolytics, 2019)
